Reference: ChEMBL document CHEMBL1157080 (Eur J Med Chem, 2010)
pIC50: −log10 of the molar value.

How the values were obtained:
HT-29 [1] = assay: Growth inhibition of human HT-29 cells at 100 uM after 72 hrs by cell titer glo assay; format: functional; conditions: HT-29, 72 h, read-out: GI
Summary of the method: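 HT-29 cells in RPMI 1640/5% FBS, >95% viable at harvest, seeded 5000 cells/well and incubated 18–24 h before dosing at a single 100 μM screening dose (final DMSO 0.1%). Percent growth inhibition from CellTiter-Glo luminescence 72 h after treatment, triplicate wells.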

HT-29 [2] = assay: Growth inhibition of human HT-29 cells after 72 hrs by cell titer glo assay; format: functional, cell-based; conditions: HT-29, 72 h
[3] = target: T1, cGMP-specific 3',5'-cyclic phosphodiesterase (Homo sapiens, UniProt O76074); assay: Inhibition of human recombinant PDE5 at 100 uM after 1.5 hrs by fluorescent polarization assay
Summary of the method: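 Single 100 μM screening dose, run in triplicate. Purified PDE5 with 50 nM TAMRA-cGMP, 1.5 h at 30 °C, then IMAP binding reagent for 30 min at 30 °C. Percent inhibition from fluorescence polarization.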

[4] = target: T1, cGMP-specific 3',5'-cyclic phosphodiesterase; assay: Inhibition of human recombinant PDE5 after 1.5 hrs by fluorescent polarization assay
Summary of the method: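 Purified PDE5 (5 μ/mL) treated with compound or vehicle plus 50 nM TAMRA-cGMP, incubated 1.5 h at 30 °C. IMAP binding reagent was then added for 30 min at 30 °C and fluorescence polarization read.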

Compound	inhibition of growth at 100 µM (HT-29 [1]) [%]	pIC50 (HT-29 [2])	Inhibition [3] [%]	pIC50 [4]
COC(=O)[C@@H]1Cc2c([nH]c3ccccc23)[C@H](c2ccccc2Br)N1	92.8	4.59	46	
COC(=O)[C@H]1Cc2c([nH]c3ccccc23)[C@@H](c2ccccc2Br)N1C(=O)CCl		5.80	86	4.54
CN1CC(=O)N2[C@H](c3ccc4c(c3)OCO4)c3[nH]c4ccccc4c3C[C@@H]2C1=O		< 4.00	100	
CCN1CC(=O)N2[C@H](c3ccccc3Br)c3[nH]c4ccccc4c3C[C@@H]2C1=O		< 4.00	97	
COC(=O)[C@@H]1Cc2c([nH]c3ccccc23)[C@@H](c2ccccc2Br)N1	57.5		91.1	5.51
CCN1C(=O)[C@H]2Cc3c([nH]c4ccccc34)[C@H](c3ccccc3Br)N2C1=O	65.1		93	5.40
CN1CC(=O)N2[C@H](c3ccccc3Br)c3[nH]c4ccccc4c3C[C@H]2C1=O		4.59	97.6	7.22
CN1CC(=O)N2[C@@H](c3ccccc3Br)c3[nH]c4ccccc4c3C[C@H]2C1=O	76.1	4.57	92.7	5.55
CCN1CC(=O)N2[C@@H](c3ccccc3Br)c3[nH]c4ccccc4c3C[C@H]2C1=O			90.3	
CCN1C(=O)[C@H]2Cc3c([nH]c4ccccc34)[C@@H](c3ccccc3Br)N2C1=O	79.5	4.68	98.7	6.54
O=C1[C@H]2Cc3c([nH]c4ccccc34)[C@@H](c3ccccc3Br)N2C(=O)CN1Cc1ccccc1	34.2		91.9	5.47
CCCCN1CC(=O)N2[C@H](c3ccccc3Br)c3[nH]c4ccccc4c3C[C@H]2C1=O		< 4.00	93.8	7.30
CCCCN1CC(=O)N2[C@@H](c3ccccc3Br)c3[nH]c4ccccc4c3C[C@@H]2C1=O	50.2		66.7	
CN1CC(=O)N2[C@H](c3ccccc3Br)c3[nH]c4ccccc4c3C[C@@H]2C1=O	50.4		96	7.00
CCCCN1CC(=O)N2[C@H](c3ccccc3Br)c3[nH]c4ccccc4c3C[C@@H]2C1=O	55.7		99.7	6.59
COC(=O)[C@@H]1Cc2c([nH]c3ccccc23)[C@H](c2ccccc2Br)N1C(=O)CCl		5.39	35.8	

Compound	inhibition of growth at 100 µM (HT-29 [1]) [%]	pIC50 (HT-29 [2])	Inhibition [3] [%]	pIC50 [4]
CCN1C(=O)[C@@H]2Cc3c([nH]c4ccccc34)[C@@H](c3ccccc3Br)N2C1=S		4.65	93.5	5.21
CCN1CC(=O)N2[C@H](c3ccccc3Br)c3[nH]c4ccccc4c3C[C@H]2C1=O	47.2		89.2	
COC(=O)[C@H]1Cc2c([nH]c3ccccc23)[C@@H](c2ccccc2Br)N1	89	4.32	85.5	5.25
CCN1C(=O)[C@@H]2Cc3c([nH]c4ccccc34)[C@H](c3ccccc3Br)N2C1=O	77.9	4.62	89.5	6.19
CCN1C(=O)[C@@H]2Cc3c([nH]c4ccccc34)[C@@H](c3ccccc3Br)N2C1=O	69.8	4.70	99.5	7.42
COC(=O)[C@@H]1Cc2c([nH]c3ccccc23)[C@@H](c2ccccc2Br)N1C(=O)CCl			47.9	
CCCCN1CC(=O)N2[C@@H](c3ccccc3Br)c3[nH]c4ccccc4c3C[C@H]2C1=O		< 4.00	69.1	
O=C1[C@@H]2Cc3c([nH]c4ccccc34)[C@H](c3ccccc3Br)N2C(=O)CN1Cc1ccccc1		< 4.00	48.7	
COC(=O)[C@H]1Cc2c([nH]c3ccccc23)[C@H](c2ccccc2Br)N1C(=O)CCl		< 4.00	47.9	
CCN1CC(=O)N2[C@@H](c3ccccc3Br)c3[nH]c4ccccc4c3C[C@@H]2C1=O	65.6		91.7	
CCN1C(=O)[C@H]2Cc3c([nH]c4ccccc34)[C@H](c3ccccc3Br)N2C1=S		< 4.00	82.8	4.13
CN1CC(=O)N2[C@@H](c3ccccc3Br)c3[nH]c4ccccc4c3C[C@@H]2C1=O	61.7		75.5	4.06
O=C1[C@@H]2Cc3c([nH]c4ccccc34)[C@@H](c3ccccc3Br)N2C(=O)CN1Cc1ccccc1		< 4.00	100	7.40
COC(=O)[C@H]1Cc2c([nH]c3ccccc23)[C@H](c2ccccc2Br)N1	85	4.11	21.5	
O=C1[C@H]2Cc3c([nH]c4ccccc34)[C@H](c3ccccc3Br)N2C(=O)CN1Cc1ccccc1		< 4.00	69.4	
